Reference: ChEMBL document CHEMBL5724801, “EUbOPEN Chemogenomics Library - Multiplex” (2024)
Values joined by “and” are separate entries in the source; they are usually repeats but may differ in a detail not shown here. Equal values may be shown once.

System: U2OS
Assay: Multiplex assay against U2OS
Assay type: toxicity, cell-based
Conditions: human
Procedure, shortened: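 With compound added, live cells were imaged on a CQ1 microscope at 37°C and 5% CO2; staining with Hoechst33342, BioTracker Green Microtubule Cytoskeleton Dye, MitoTracker Red and Annexin V Alexa Fluor 680 had been done at seeding. The CellPathfinder machine-learning gating scheme split cells into Hoechst high-intensity objects or normal cells, normal cells into healthy, pyknosed or fragmented nuclei, and pyknosed cells into mitotic or apoptotic. The tubulin, mitochondrial-mass and membrane-permeability phenotypes are per cents of healthy-nucleus cells.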

[1] = 12 h, 1 µM, compound concentration 1 uM
[2] = 12 h, 10 µM, compound concentration 10 uM
[3] = 24 h, 1 µM, compound concentration 1 uM
[4] = 24 h, 10 µM, compound concentration 10 uM
[5] = 48 h, 1 µM, compound concentration 1 uM
[6] = 48 h, 10 µM, compound concentration 10 uM

Cl.N=C(N)NC(=O)Cc1c(Cl)cccc1Cl [GUANFACINE HYDROCHLORIDE]
Population Apoptotic (%) [1]: 80% and 100%
Population Fragmented Nuclei (%) [1]: 28% and 20%
Population Healthy Nuclei (%) [1]: 55% and 72%
Population Hoechst High Intensity Objects (%) [1]: 4% and 2%
Population Membrane Permeable-Phenotype (%) [1]: 5% and 8%
Population Mitochondria Different-Phenotype (%) [1]: 1% and 2%
Population Mitotic Cells (%) [1]: 19% and 0%
Population Normal (%) [1]: 95% and 97%
Population Pyknosed Nuclei (%) [1]: 16% and 7%
Population Tubulin-Different-Phenotype (%) [1]: 2% and 6%
Total Cell Count [1]: 165 and 129
Population Apoptotic (%) [2]: 87% and 77%
Population Fragmented Nuclei (%) [2]: 27% and 18%
Population Healthy Nuclei (%) [2]: 61% and 74%
Population Hoechst High Intensity Objects (%) [2]: 1%
Population Membrane Permeable-Phenotype (%) [2]: 10% and 12%
Population Mitochondria Different-Phenotype (%) [2]: 3% and 7%
Population Mitotic Cells (%) [2]: 12% and 22%
Population Normal (%) [2]: 98%
Population Pyknosed Nuclei (%) [2]: 11% and 7%
Population Tubulin-Different-Phenotype (%) [2]: 7% and 10%
Total Cell Count [2]: 280 and 130
Population Apoptotic (%) [3]: 75% and 83%
Population Fragmented Nuclei (%) [3]: 32% and 18%
Population Healthy Nuclei (%) [3]: 56% and 74%
Population Hoechst High Intensity Objects (%) [3]: 3% and 0%
Population Membrane Permeable-Phenotype (%) [3]: 5% and 8%
Population Mitochondria Different-Phenotype (%) [3]: 3% and 4%
Population Mitotic Cells (%) [3]: 25% and 16%
Population Normal (%) [3]: 96% and 99%
Population Pyknosed Nuclei (%) [3]: 10% and 7%
Population Tubulin-Different-Phenotype (%) [3]: 2% and 5%
Total Cell Count [3]: 194 and 160
Population Apoptotic (%) [4]: 84% and 83%
Population Fragmented Nuclei (%) [4]: 25% and 15%
Population Healthy Nuclei (%) [4]: 64% and 76%
Population Hoechst High Intensity Objects (%) [4]: 0% and 2%
Population Membrane Permeable-Phenotype (%) [4]: 9% and 10%
Population Mitochondria Different-Phenotype (%) [4]: 2% and 4%
Population Mitotic Cells (%) [4]: 15% and 16%
Population Normal (%) [4]: 99% and 97%
Population Pyknosed Nuclei (%) [4]: 9% and 7%
Population Tubulin-Different-Phenotype (%) [4]: 4% and 5%
Total Cell Count [4]: 326 and 160
Population Apoptotic (%) [5]: 89% and 90%
Population Fragmented Nuclei (%) [5]: 28% and 16%
Population Healthy Nuclei (%) [5]: 60% and 73%
Population Hoechst High Intensity Objects (%) [5]: 2% and 3%
Population Membrane Permeable-Phenotype (%) [5]: 4% and 8%
Population Mitochondria Different-Phenotype (%) [5]: 3% and 4%
Population Mitotic Cells (%) [5]: 10% and 9%
Population Normal (%) [5]: 97% and 96%
Population Pyknosed Nuclei (%) [5]: 10%
Population Tubulin-Different-Phenotype (%) [5]: 3% and 6%
Total Cell Count [5]: 262 and 217
Population Apoptotic (%) [6]: 90% and 95%
Population Fragmented Nuclei (%) [6]: 21% and 14%
Population Healthy Nuclei (%) [6]: 68% and 74%
Population Hoechst High Intensity Objects (%) [6]: 2% and 1%
Population Membrane Permeable-Phenotype (%) [6]: 8% and 10%
Population Mitochondria Different-Phenotype (%) [6]: 3% and 1%
Population Mitotic Cells (%) [6]: 9% and 4%
Population Normal (%) [6]: 97% and 98%
Population Pyknosed Nuclei (%) [6]: 10% and 11%
Population Tubulin-Different-Phenotype (%) [6]: 4% and 3%
Total Cell Count [6]: 440 and 213

CCCn1c(=O)c2[nH]c(C3CCCC3)nc2n(CCC)c1=O [1,3-DIPROPYL-8-CYCLOPENTYLXANTHINE [DPCPX]]
Population Apoptotic (%) [1]: 87% and 93%
Population Fragmented Nuclei (%) [1]: 25% and 15%
Population Healthy Nuclei (%) [1]: 64% and 72%
Population Hoechst High Intensity Objects (%) [1]: 1% and 0%
Population Membrane Permeable-Phenotype (%) [1]: 1% and 7%
Population Mitochondria Different-Phenotype (%) [1]: 3% and 4%
Population Mitotic Cells (%) [1]: 12% and 6%
Population Normal (%) [1]: 98% and 100%
Population Pyknosed Nuclei (%) [1]: 9% and 12%
Population Tubulin-Different-Phenotype (%) [1]: 1% and 5%
Total Cell Count [1]: 250 and 125
Population Apoptotic (%) [2]: 68% and 100%
Population Fragmented Nuclei (%) [2]: 30% and 21%
Population Healthy Nuclei (%) [2]: 60% and 69%
Population Hoechst High Intensity Objects (%) [2]: 2% and 3%
Population Membrane Permeable-Phenotype (%) [2]: 5% and 6%
Population Mitochondria Different-Phenotype (%) [2]: 1% and 9%
Population Normal (%) [2]: 97% and 96%
Population Pyknosed Nuclei (%) [2]: 9% and 8%
Population Tubulin-Different-Phenotype (%) [2]: 3%
Total Cell Count [2]: 206 and 96
Population Apoptotic (%) [3]: 83% and 87%
Population Fragmented Nuclei (%) [3]: 24% and 13%
Population Healthy Nuclei (%) [3]: 68% and 74%
Population Hoechst High Intensity Objects (%) [3]: 3% and 2%
Population Membrane Permeable-Phenotype (%) [3]: 5% and 8%
Population Mitochondria Different-Phenotype (%) [3]: 3%
Population Mitotic Cells (%) [3]: 16% and 12%
Population Normal (%) [3]: 96% and 97%
Population Pyknosed Nuclei (%) [3]: 7% and 11%
Population Tubulin-Different-Phenotype (%) [3]: 4%
Total Cell Count [3]: 261 and 138
Population Apoptotic (%) [4]: 89% and 100%
Population Fragmented Nuclei (%) [4]: 27% and 21%
Population Healthy Nuclei (%) [4]: 64% and 71%
Population Hoechst High Intensity Objects (%) [4]: 2% and 4%
Population Membrane Permeable-Phenotype (%) [4]: 7% and 3%
Population Mitochondria Different-Phenotype (%) [4]: 0% and 3%
Population Mitotic Cells (%) [4]: 10% and 0%
Population Normal (%) [4]: 97% and 95%
Population Pyknosed Nuclei (%) [4]: 8% and 6%
Population Tubulin-Different-Phenotype (%) [4]: 0%
Total Cell Count [4]: 234 and 120
Population Apoptotic (%) [5]: 86% and 92%
Population Fragmented Nuclei (%) [5]: 20% and 17%
Population Healthy Nuclei (%) [5]: 69%
Population Hoechst High Intensity Objects (%) [5]: 1% and 2%
Population Membrane Permeable-Phenotype (%) [5]: 3% and 8%
Population Mitochondria Different-Phenotype (%) [5]: 1% and 4%
Population Mitotic Cells (%) [5]: 13% and 8%
Population Normal (%) [5]: 98% and 97%
Population Pyknosed Nuclei (%) [5]: 10% and 13%
Population Tubulin-Different-Phenotype (%) [5]: 2% and 3%
Total Cell Count [5]: 364 and 196
Population Apoptotic (%) [6]: 77% and 100%
Population Fragmented Nuclei (%) [6]: 24% and 19%
Population Healthy Nuclei (%) [6]: 62% and 73%
Population Hoechst High Intensity Objects (%) [6]: 2% and 3%
Population Membrane Permeable-Phenotype (%) [6]: 4% and 5%
Population Mitochondria Different-Phenotype (%) [6]: 1% and 3%
Population Mitotic Cells (%) [6]: 22% and 0%
Population Normal (%) [6]: 97% and 96%
Population Pyknosed Nuclei (%) [6]: 12% and 6%
Population Tubulin-Different-Phenotype (%) [6]: 3% and 0%
Total Cell Count [6]: 322 and 165

Cc1c(C(=O)NCCCN(C)C)sc2ncnc(Nc3ccc(F)cc3OC(C)CF)c12 (stereo not given)
Population Apoptotic (%) [1]: 44.9% and 30.77%
Population Fragmented Nuclei (%) [1]: 1.42% and 2.65%
Population Healthy Nuclei (%) [1]: 84.66% and 80.13%
Population Hoechst High Intensity Objects (%) [1]: 0%
Population Membrane Permeable-Phenotype (%) [1]: 0.67% and 4.13%
Population Mitochondria Different-Phenotype (%) [1]: 0% and 15.7%
Population Mitotic Cells (%) [1]: 55.1% and 69.23%
Population Normal (%) [1]: 100%
Population Pyknosed Nuclei (%) [1]: 13.92% and 17.22%
Population Tubulin-Different-Phenotype (%) [1]: 2.68% and 0%
Total Cell Count [1]: 352 and 151
Population Apoptotic (%) [2]: 33.33% and 29.55%
Population Fragmented Nuclei (%) [2]: 6.74% and 4.73%
Population Healthy Nuclei (%) [2]: 69.66% and 65.54%
Population Hoechst High Intensity Objects (%) [2]: 0%
Population Membrane Permeable-Phenotype (%) [2]: 10.97% and 18.56%
Population Mitotic Cells (%) [2]: 66.67% and 70.45%
Population Normal (%) [2]: 100%
Population Pyknosed Nuclei (%) [2]: 23.6% and 29.73%
Population Tubulin-Different-Phenotype (%) [2]: 31.61% and 29.9%
Population Apoptotic (%) [3]: 56% and 51.85%
Population Fragmented Nuclei (%) [3]: 3.61% and 5.17%
Population Healthy Nuclei (%) [3]: 85.77% and 79.31%
Population Hoechst High Intensity Objects (%) [3]: 0%
Population Membrane Permeable-Phenotype (%) [3]: 1.49% and 4.35%
Population Mitotic Cells (%) [3]: 44% and 48.15%
Population Normal (%) [3]: 100%
Population Pyknosed Nuclei (%) [3]: 10.62% and 15.52%
Population Tubulin-Different-Phenotype (%) [3]: 1.98% and 0%
Total Cell Count [3]: 471 and 174
Population Apoptotic (%) [4]: 35% and 38.46%
Population Fragmented Nuclei (%) [4]: 3.34% and 4.57%
Population Healthy Nuclei (%) [4]: 63.26% and 58.29%
Population Hoechst High Intensity Objects (%) [4]: 0%
Population Membrane Permeable-Phenotype (%) [4]: 3.96% and 12.75%
Population Mitotic Cells (%) [4]: 65% and 61.54%
Population Normal (%) [4]: 100%
Population Pyknosed Nuclei (%) [4]: 33.4% and 37.14%
Population Tubulin-Different-Phenotype (%) [4]: 59.08% and 40.2%
Total Cell Count [4]: 479 and 175
Population Apoptotic (%) [5]: 48.89% and 51.28%
Population Fragmented Nuclei (%) [5]: 4.16% and 5.07%
Population Healthy Nuclei (%) [5]: 85.73% and 80.8%
Population Hoechst High Intensity Objects (%) [5]: 0%
Population Membrane Permeable-Phenotype (%) [5]: 1.31% and 1.35%
Population Mitochondria Different-Phenotype (%) [5]: 0.13% and 8.52%
Population Mitotic Cells (%) [5]: 51.11% and 48.72%
Population Normal (%) [5]: 100%
Population Pyknosed Nuclei (%) [5]: 10.11% and 14.13%
Population Tubulin-Different-Phenotype (%) [5]: 2.1% and 0.45%
Population Apoptotic (%) [6]: 53.75% and 63.55%
Population Fragmented Nuclei (%) [6]: 4.47% and 3.47%
Population Healthy Nuclei (%) [6]: 48.42% and 34.68%
Population Hoechst High Intensity Objects (%) [6]: 0.19% and 1.14%
Population Membrane Permeable-Phenotype (%) [6]: 12.31% and 18.33%
Population Mitotic Cells (%) [6]: 46.25% and 36.45%
Population Normal (%) [6]: 99.81% and 98.86%
Population Pyknosed Nuclei (%) [6]: 47.11% and 61.85%
Population Tubulin-Different-Phenotype (%) [6]: 44.62% and 53.33%
